What was measured:
human CB2 = human CB2 (Homo sapiens, UniProt P34972); assay: thallium flux, HEK/GIRK cells; type: cell-based
Outline: (§1)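 HEK/GIRK cells were made to stably express the receptor by ViaFect transfection with a pIRESpuro3 construct and selected with 1 μg/mL puromycin. Cells (15,000/well) were seeded overnight at 37 °C. They were loaded with 1.2 μM Thallos-AM in HBSS/20 mM HEPES pH 7.3 for 1 h at RT. Compound or DMSO was added, then 12 mM Tl2SO4 stimulus buffer with agonist 140 s later. The 145–155 s slope was vehicle-subtracted, normalized to maximal JWH133 signal and fit with a four-parameter logistic. Triplicate, three to five experiments.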

rat CB2 [1] = molecular target: T1, rat CB2 (Rattus norvegicus, UniProt Q9QZN9); assay: thallium flux, HEK/GIRK cells; type: cell-based
T1 sequence (Q9QZN9 1-360): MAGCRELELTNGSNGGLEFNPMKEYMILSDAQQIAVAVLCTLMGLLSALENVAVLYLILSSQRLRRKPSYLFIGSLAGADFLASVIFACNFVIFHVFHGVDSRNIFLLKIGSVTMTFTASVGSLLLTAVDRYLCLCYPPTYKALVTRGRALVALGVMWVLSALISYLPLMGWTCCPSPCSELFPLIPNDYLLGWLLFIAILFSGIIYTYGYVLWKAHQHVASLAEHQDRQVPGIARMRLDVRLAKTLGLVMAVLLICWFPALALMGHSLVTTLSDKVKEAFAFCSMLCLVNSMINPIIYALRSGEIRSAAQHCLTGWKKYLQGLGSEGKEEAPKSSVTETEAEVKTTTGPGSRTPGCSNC
Outline: as §1

rat CB1 [2] = molecular target: T2, rat CB1 (Rattus norvegicus, UniProt P20272); assay: thallium flux, HEK/GIRK cells; type: cell-based
T2 sequence (P20272 whole entry): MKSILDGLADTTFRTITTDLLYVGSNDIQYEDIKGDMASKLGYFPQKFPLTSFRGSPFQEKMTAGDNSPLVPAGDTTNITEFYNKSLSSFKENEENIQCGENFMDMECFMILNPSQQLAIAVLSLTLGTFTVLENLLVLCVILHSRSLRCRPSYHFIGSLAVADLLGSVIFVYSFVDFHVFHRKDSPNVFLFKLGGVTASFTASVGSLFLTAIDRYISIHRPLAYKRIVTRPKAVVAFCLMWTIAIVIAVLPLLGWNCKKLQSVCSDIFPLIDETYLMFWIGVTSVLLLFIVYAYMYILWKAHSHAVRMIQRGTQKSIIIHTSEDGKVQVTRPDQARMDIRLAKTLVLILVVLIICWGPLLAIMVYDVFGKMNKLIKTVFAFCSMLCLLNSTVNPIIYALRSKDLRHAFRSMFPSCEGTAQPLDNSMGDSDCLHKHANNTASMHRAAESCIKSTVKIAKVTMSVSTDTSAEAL

human CB1 = human CB1 (Homo sapiens, UniProt P21554); assay: thallium flux, HEK/GIRK cells; type: cell-based
human CB1, sequence (P21554 whole entry): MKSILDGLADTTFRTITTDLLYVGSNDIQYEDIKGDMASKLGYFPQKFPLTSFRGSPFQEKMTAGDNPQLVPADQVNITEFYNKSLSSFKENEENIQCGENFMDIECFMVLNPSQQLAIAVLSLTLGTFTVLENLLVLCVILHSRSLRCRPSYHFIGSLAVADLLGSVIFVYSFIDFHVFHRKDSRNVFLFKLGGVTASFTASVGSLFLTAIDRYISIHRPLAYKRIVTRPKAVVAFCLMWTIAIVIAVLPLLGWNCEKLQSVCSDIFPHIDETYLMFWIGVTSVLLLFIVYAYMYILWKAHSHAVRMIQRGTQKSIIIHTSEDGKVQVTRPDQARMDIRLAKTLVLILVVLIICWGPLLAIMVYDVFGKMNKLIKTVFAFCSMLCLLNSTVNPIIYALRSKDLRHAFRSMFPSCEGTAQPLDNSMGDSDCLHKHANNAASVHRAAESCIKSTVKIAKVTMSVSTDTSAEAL

rat CB2 [3] = molecular target: T1, rat CB2; assay: [3H]CP55940 competition, HEK/GIRK membranes; type: binding
rat CB2 [4] = molecular target: T1, rat CB2; assay: thallium flux, HEK/GIRK cells, compound alone; type: cell-based
rat CB1 [5] = molecular target: T2, rat CB1; assay: PI hydrolysis, [3H]inositol phosphate chromatography, HEK/Gqi9 cells; type: cell-based
Outline: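 HEK293 cells stably expressing Gqi9 were transfected with a pIRESpuro3 receptor construct and puromycin-selected. They were seeded at 1.5 X 10^5 cells/well and assayed after 48 h. Cells were labelled overnight with 0.4 μCi myo-[3H]inositol in inositol-free DMEM with 5% dialyzed FBS. Agonists were added at 5x in 50 mM LiCl/250 mM HEPES pH 7.25 for 30 min at 37 °C. Reactions were stopped with boiling EDTA pH 8.0, and [3H]inositol phosphates were resolved on Dowex AG1-X8 and scintillation counted.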

human CB2, sequence (P34972 whole entry): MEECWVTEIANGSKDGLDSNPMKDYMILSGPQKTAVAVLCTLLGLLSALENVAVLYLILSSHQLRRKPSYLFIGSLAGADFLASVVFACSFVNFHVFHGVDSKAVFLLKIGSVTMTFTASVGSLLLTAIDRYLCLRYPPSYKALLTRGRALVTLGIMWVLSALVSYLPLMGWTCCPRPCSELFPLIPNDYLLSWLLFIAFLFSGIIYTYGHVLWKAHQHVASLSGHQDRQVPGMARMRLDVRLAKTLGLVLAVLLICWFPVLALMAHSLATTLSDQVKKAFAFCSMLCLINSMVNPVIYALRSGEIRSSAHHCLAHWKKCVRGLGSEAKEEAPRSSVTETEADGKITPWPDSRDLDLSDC

Compound | EC50 (human CB2) [µM] | EC50 (rat CB2 [1]) [µM] | EC50 (human CB1) [µM] | other results
CCCCC/C=C\C/C=C\C/C=C\C/C=C\CCCC(=O)OC(CO)CO [2-AG] | 0.145 | 0.049 | – | –
CCCCC/C=C\C/C=C\C/C=C\C/C=C\CCCC(=O)NCCCl [ACEA, N-(2-Chloroethyl)-5Z,8Z,11Z,14Z-eicosatetraenamide] | 1.7 | 0.251 | 0.0603 | EC50 (rat CB1 [2]): 0.02 µM
COc1ccc(C(=O)c2c(C)n(CCN3CCOCC3)c3cc(I)ccc23)cc1 [AM630] | – | – | – | IC50 (rat CB2 [3]): 0.0724 µM
Cc1c(Br)cn(Cc2ccc(F)cc2)c(=O)c1NC(=O)C1CCCCCC1 [EC21a] | – | – | – | EC50 (rat CB2 [4]): 0.1 µM; EC50 (rat CB1 [5]): 1.7 µM
CCCC(C)(C)c1ccc2c(c1)OC(C)(C)[C@@H]1CC=C(C)C[C@@H]21 [JWH133] | 0.275 | 0.537 | 1.23 | –
